In ChEMBL document CHEMBL4152188, “Design, synthesis and biological evaluation of C(4) substituted monobactams as antibacterial agents against multidrug-resistant Gram-negative bacteria” (Eur J Med Chem, 2018):

How the values were obtained:
Format in all cases: functional
Escherichia coli [1] = test: Selectivity index, ratio of MIC for against extended-spectrum beta-lactamase producing Escherichia coli isolate 212648 to MIC for extended-spectrum beta-lactamase producing Escherichia coli isolate 212648 in presence of BPL
Pseudomonas aeruginosa [2] = test: Antibacterial activity against IMP-4 producing Pseudomonas aeruginosa isolate 212886 after 18 hrs in presence of BPL by CLSI broth microdilution method; settings: isolate 212886, 18 h
Outline: (§1)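 CLSI broth microdilution against clinical isolates (ESBL E. coli, KPC-2 MDR K. pneumoniae, IMP-4 MDR P. aeruginosa; five per species). Iron limitation: Mueller-Hinton broth supplemented with 16 mg/liter 2,2'-bipyridyl to complex iron and induce iron uptake systems. Read-out: MIC.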

Pseudomonas aeruginosa [3] = test: Selectivity index, ratio of MIC for against IMP-4 producing Pseudomonas aeruginosa isolate 212886 to MIC for against IMP-4 producing Pseudomonas aeruginosa isolate 212886 in presence of BPL
Klebsiella pneumoniae [4] = test: Antibacterial activity against KPC-2 producing Klebsiella pneumoniae isolate 212423 after 18 hrs in presence of BPL by CLSI broth microdilution method; settings: isolate 212423, 18 h; outline: as §1
Pseudomonas aeruginosa [5] = test: Antibacterial activity against IMP-4 producing Pseudomonas aeruginosa isolate 207272 after 18 hrs in presence of BPL by CLSI broth microdilution method; settings: isolate 207272, 18 h; outline: as §1
Klebsiella pneumoniae [6] = test: Antibacterial activity against KPC-2 producing Klebsiella pneumoniae isolate 209632 after 18 hrs in presence of BPL by CLSI broth microdilution method; settings: isolate 209632, 18 h; outline: as §1
Klebsiella pneumoniae [7] = test: Antibacterial activity against KPC-2 producing Klebsiella pneumoniae isolate 209735 after 18 hrs in presence of BPL by CLSI broth microdilution method; settings: isolate 209735, 18 h; outline: as §1
Escherichia coli [8] = test: Antibacterial activity against Escherichia coli isolate 210737 after 18 hrs in presence of BPL by CLSI broth microdilution method; settings: isolate 210737, 18 h; outline: as §1
Pseudomonas aeruginosa [9] = test: Antibacterial activity against IMP-4 producing Pseudomonas aeruginosa isolate 208247 after 18 hrs in presence of BPL by CLSI broth microdilution method; settings: isolate 208247, 18 h; outline: as §1
Escherichia coli [10] = test: Antibacterial activity against extended-spectrum beta-lactamase producing Escherichia coli isolate 209285 after 18 hrs by CLSI broth microdilution method; settings: isolate 209285, 18 h
Escherichia coli [11] = test: Antibacterial activity against extended-spectrum beta-lactamase producing Escherichia coli isolate 106342 after 18 hrs in presence of BPL by CLSI broth microdilution method; settings: isolate 106342, 18 h; outline: as §1
Pseudomonas aeruginosa [12] = test: Selectivity index, ratio of MIC for against IMP-4 producing Pseudomonas aeruginosa isolate 207272 to MIC for against IMP-4 producing Pseudomonas aeruginosa isolate 207272 in presence of BPL
Klebsiella pneumoniae [13] = test: Antibacterial activity against KPC-2 producing Klebsiella pneumoniae isolate 212423 after 18 hrs by CLSI broth microdilution method; settings: isolate 212423, 18 h
Escherichia coli [14] = test: Selectivity index, ratio of MIC for against Escherichia coli isolate 210737 to MIC for Escherichia coli isolate 210737 in presence of BPL
Pseudomonas aeruginosa [15] = test: Selectivity index, ratio of MIC for against IMP-4 producing Pseudomonas aeruginosa isolate 209471 to MIC for against IMP-4 producing Pseudomonas aeruginosa isolate 209471 in presence of BPL
Klebsiella pneumoniae [16] = test: Selectivity index, ratio of MIC for against KPC-2 producing Klebsiella pneumoniae isolate 209632 to MIC for against KPC-2 producing Klebsiella pneumoniae isolate 209632 in presence of BPL
Klebsiella pneumoniae [17] = test: Selectivity index, ratio of MIC for against KPC-2 producing Klebsiella pneumoniae isolate 209735 to MIC for against KPC-2 producing Klebsiella pneumoniae isolate 209735 in presence of BPL
Klebsiella pneumoniae [18] = test: Antibacterial activity against KPC-2 producing Klebsiella pneumoniae isolate 212229 after 18 hrs by CLSI broth microdilution method; settings: isolate 212229, 18 h
Escherichia coli [19] = test: Selectivity index, ratio of MIC for against extended-spectrum beta-lactamase producing Escherichia coli isolate 106342 to MIC for extended-spectrum beta-lactamase producing Escherichia coli isolate 106342 in presence of BPL
Escherichia coli [20] = test: Antibacterial activity against extended-spectrum beta-lactamase producing Escherichia coli isolate 209285 after 18 hrs in presence of BPL by CLSI broth microdilution method; settings: isolate 209285, 18 h; outline: as §1
Escherichia coli [21] = test: Antibacterial activity against extended-spectrum beta-lactamase producing Escherichia coli isolate 212648 after 18 hrs in presence of BPL by CLSI broth microdilution method; settings: isolate 212648, 18 h; outline: as §1
Klebsiella pneumoniae [22] = test: Antibacterial activity against KPC-2 producing Klebsiella pneumoniae isolate 212232 after 18 hrs in presence of BPL by CLSI broth microdilution method; settings: isolate 212232, 18 h; outline: as §1
Pseudomonas aeruginosa [23] = test: Selectivity index, ratio of MIC for against IMP-4 producing Pseudomonas aeruginosa isolate 209321 to MIC for against IMP-4 producing Pseudomonas aeruginosa isolate 209321 in presence of BPL
Pseudomonas aeruginosa [24] = test: Antibacterial activity against IMP-4 producing Pseudomonas aeruginosa isolate 208247 after 18 hrs by CLSI broth microdilution method; settings: isolate 208247, 18 h
Escherichia coli [25] = test: Antibacterial activity against extended-spectrum beta-lactamase producing Escherichia coli isolate 212648 after 18 hrs by CLSI broth microdilution method; settings: isolate 212648, 18 h
Klebsiella pneumoniae [26] = test: Selectivity index, ratio of MIC for against KPC-2 producing Klebsiella pneumoniae isolate 212423 to MIC for against KPC-2 producing Klebsiella pneumoniae isolate 212423 in presence of BPL
Escherichia coli [27] = test: Selectivity index, ratio of MIC for against extended-spectrum beta-lactamase producing Escherichia coli isolate 208687 to MIC for extended-spectrum beta-lactamase producing Escherichia coli isolate 208687 in presence of BPL
Pseudomonas aeruginosa [28] = test: Antibacterial activity against IMP-4 producing Pseudomonas aeruginosa isolate 209471 after 18 hrs by CLSI broth microdilution method; settings: isolate 209471, 18 h
Klebsiella pneumoniae [29] = test: Antibacterial activity against KPC-2 producing Klebsiella pneumoniae isolate 212229 after 18 hrs in presence of BPL by CLSI broth microdilution method; settings: isolate 212229, 18 h; outline: as §1
Pseudomonas aeruginosa [30] = test: Selectivity index, ratio of MIC for against IMP-4 producing Pseudomonas aeruginosa isolate 208247 to MIC for against IMP-4 producing Pseudomonas aeruginosa isolate 208247 in presence of BPL
Pseudomonas aeruginosa [31] = test: Antibacterial activity against IMP-4 producing Pseudomonas aeruginosa isolate 207272 after 18 hrs by CLSI broth microdilution method; settings: isolate 207272, 18 h
Pseudomonas aeruginosa [32] = test: Antibacterial activity against IMP-4 producing Pseudomonas aeruginosa isolate 212886 after 18 hrs by CLSI broth microdilution method; settings: isolate 212886, 18 h
Pseudomonas aeruginosa [33] = test: Antibacterial activity against IMP-4 producing Pseudomonas aeruginosa isolate 209321 after 18 hrs by CLSI broth microdilution method; settings: isolate 209321, 18 h
Escherichia coli [34] = test: Antibacterial activity against extended-spectrum beta-lactamase producing Escherichia coli isolate 208687 after 18 hrs in presence of BPL by CLSI broth microdilution method; settings: isolate 208687, 18 h; outline: as §1
Escherichia coli [35] = test: Antibacterial activity against Escherichia coli isolate 210737 after 18 hrs by CLSI broth microdilution method; settings: isolate 210737, 18 h
Klebsiella pneumoniae [36] = test: Antibacterial activity against KPC-2 producing Klebsiella pneumoniae isolate 212232 after 18 hrs by CLSI broth microdilution method; settings: isolate 212232, 18 h
Escherichia coli [37] = test: Antibacterial activity against extended-spectrum beta-lactamase producing Escherichia coli isolate 208687 after 18 hrs by CLSI broth microdilution method; settings: isolate 208687, 18 h
Escherichia coli [38] = test: Selectivity index, ratio of MIC for against extended-spectrum beta-lactamase producing Escherichia coli isolate 209285 to MIC for extended-spectrum beta-lactamase producing Escherichia coli isolate 209285 in presence of BPL
Klebsiella pneumoniae [39] = test: Antibacterial activity against KPC-2 producing Klebsiella pneumoniae isolate 209735 after 18 hrs by CLSI broth microdilution method; settings: isolate 209735, 18 h
Pseudomonas aeruginosa [40] = test: Antibacterial activity against IMP-4 producing Pseudomonas aeruginosa isolate 209321 after 18 hrs in presence of BPL by CLSI broth microdilution method; settings: isolate 209321, 18 h; outline: as §1
Pseudomonas aeruginosa [41] = test: Antibacterial activity against IMP-4 producing Pseudomonas aeruginosa isolate 209471 after 18 hrs in presence of BPL by CLSI broth microdilution method; settings: isolate 209471, 18 h; outline: as §1
Klebsiella pneumoniae [42] = test: Antibacterial activity against KPC-2 producing Klebsiella pneumoniae isolate 209632 after 18 hrs by CLSI broth microdilution method; settings: isolate 209632, 18 h
Klebsiella pneumoniae [43] = test: Selectivity index, ratio of MIC for against KPC-2 producing Klebsiella pneumoniae isolate 212229 to MIC for against KPC-2 producing Klebsiella pneumoniae isolate 212229 in presence of BPL
Escherichia coli [44] = test: Antibacterial activity against extended-spectrum beta-lactamase producing Escherichia coli isolate 106342 after 18 hrs by CLSI broth microdilution method; settings: isolate 106342, 18 h
Klebsiella pneumoniae [45] = test: Selectivity index, ratio of MIC for against KPC-2 producing Klebsiella pneumoniae isolate 212232 to MIC for against KPC-2 producing Klebsiella pneumoniae isolate 212232 in presence of BPL

CC(C)C(O/N=C(\C(=O)N[C@@H]1C(=O)N(S(=O)(=O)O)[C@@H]1COS(=O)(=O)O)c1csc(N)n1)c1cc(=O)c(O)cn1O (stereo not given in full)
8 µg/mL: MIC (Escherichia coli [10]) | MIC (Escherichia coli [25]) | MIC (Escherichia coli [37]) | MIC (Escherichia coli [44])
1: Selectivity Index (Pseudomonas aeruginosa [12]) | Selectivity Index (Escherichia coli [14]) | Selectivity Index (Pseudomonas aeruginosa [15]) | Selectivity Index (Pseudomonas aeruginosa [23]) | Selectivity Index (Pseudomonas aeruginosa [30])
8: Selectivity Index (Klebsiella pneumoniae [17])
0.5 µg/mL: MIC (Klebsiella pneumoniae [4]) | MIC (Klebsiella pneumoniae [42])
> 64 µg/mL: MIC (Pseudomonas aeruginosa [32])
0.25 µg/mL: MIC (Klebsiella pneumoniae [7]) | MIC (Klebsiella pneumoniae [29])
>2: Selectivity Index (Pseudomonas aeruginosa [3])
2: Selectivity Index (Escherichia coli [19]) | Selectivity Index (Escherichia coli [38])
4: Selectivity Index (Escherichia coli [1]) | Selectivity Index (Klebsiella pneumoniae [16]) | Selectivity Index (Klebsiella pneumoniae [26]) | Selectivity Index (Escherichia coli [27]) | Selectivity Index (Klebsiella pneumoniae [43])
16: Selectivity Index (Klebsiella pneumoniae [45])
4 µg/mL: MIC (Escherichia coli [11]) | MIC (Escherichia coli [20])
32 µg/mL: MIC (Pseudomonas aeruginosa [2]) | MIC (Pseudomonas aeruginosa [5]) | MIC (Pseudomonas aeruginosa [9]) | MIC (Pseudomonas aeruginosa [24]) | MIC (Pseudomonas aeruginosa [28]) | MIC (Pseudomonas aeruginosa [31]) | MIC (Pseudomonas aeruginosa [33]) | MIC (Pseudomonas aeruginosa [40]) | MIC (Pseudomonas aeruginosa [41])
0.125 µg/mL: MIC (Klebsiella pneumoniae [6]) | MIC (Klebsiella pneumoniae [22])
1 µg/mL: MIC (Klebsiella pneumoniae [18])
2 µg/mL: MIC (Escherichia coli [8]) | MIC (Klebsiella pneumoniae [13]) | MIC (Escherichia coli [21]) | MIC (Escherichia coli [34]) | MIC (Escherichia coli [35]) | MIC (Klebsiella pneumoniae [36]) | MIC (Klebsiella pneumoniae [39])

CC(C)C(O/N=C(\C(=O)N[C@@H]1C(=O)N(S(=O)(=O)O)[C@@H]1CO)c1csc(N)n1)c1cc(=O)c(O)cn1O (stereo not given in full)
2 µg/mL: MIC (Klebsiella pneumoniae [6]) | MIC (Klebsiella pneumoniae [22])
> 64 µg/mL: MIC (Pseudomonas aeruginosa [5]) | MIC (Escherichia coli [8]) | MIC (Pseudomonas aeruginosa [9]) | MIC (Pseudomonas aeruginosa [24]) | MIC (Pseudomonas aeruginosa [28]) | MIC (Pseudomonas aeruginosa [31]) | MIC (Pseudomonas aeruginosa [32]) | MIC (Escherichia coli [35]) | MIC (Pseudomonas aeruginosa [41])
8 µg/mL: MIC (Klebsiella pneumoniae [4]) | MIC (Klebsiella pneumoniae [13]) | MIC (Klebsiella pneumoniae [18]) | MIC (Klebsiella pneumoniae [42])
1: Selectivity Index (Escherichia coli [1]) | Selectivity Index (Klebsiella pneumoniae [17]) | Selectivity Index (Escherichia coli [19]) | Selectivity Index (Pseudomonas aeruginosa [23]) | Selectivity Index (Klebsiella pneumoniae [26])
1 - 2: Selectivity Index (Escherichia coli [14])
64 µg/mL: MIC (Escherichia coli [10]) | MIC (Escherichia coli [11]) | MIC (Escherichia coli [21]) | MIC (Escherichia coli [25]) | MIC (Pseudomonas aeruginosa [33]) | MIC (Escherichia coli [37]) | MIC (Pseudomonas aeruginosa [40]) | MIC (Escherichia coli [44])
>4: Selectivity Index (Pseudomonas aeruginosa [3])
2: Selectivity Index (Escherichia coli [27]) | Selectivity Index (Escherichia coli [38]) | Selectivity Index (Klebsiella pneumoniae [43])
16 µg/mL: MIC (Pseudomonas aeruginosa [2]) | MIC (Klebsiella pneumoniae [7]) | MIC (Klebsiella pneumoniae [36]) | MIC (Klebsiella pneumoniae [39])
4 µg/mL: MIC (Klebsiella pneumoniae [29])
8: Selectivity Index (Klebsiella pneumoniae [45])
4: Selectivity Index (Klebsiella pneumoniae [16])
32 µg/mL: MIC (Escherichia coli [20]) | MIC (Escherichia coli [34])
1 - 4: Selectivity Index (Pseudomonas aeruginosa [12]) | Selectivity Index (Pseudomonas aeruginosa [15]) | Selectivity Index (Pseudomonas aeruginosa [30])
